The test system of data set [1] is Trypanosoma brucei brucei. The data set is described as follows: Antitrypanosomal activity against bloodstream form of Trypanosoma brucei brucei MITat1.1 after 6 to 8 hrs by Alamar Blue assay. To be noted: in the assay text read “after 24 hrs” for “after 6 to 8 hrs”. It is filed as functional, organism-based. The essentials: (§1)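 T. b. brucei MITat1.1 cultured in HMI-9 with 10% heat-inactivated FBS, subcultured 1:10 every 24 h to stay in log phase, 37°C, 5% CO2. Seeded at 2×10^5 cells/ml with varying inhibitor concentrations or DMSO alone. Alamar Blue added after 6-8 h, total incubation 24 h. Absorbance read at 540 and 595 nm. EC50 from 4-parameter logistic fit of percent inhibition versus controls.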
On the technique in general: The colour change of resazurin is a common sign of viable cells or microbes.

Data set [2] in a line: Selectivity for bloodstream form of Trypanosoma brucei brucei MITat1.1 over human HL60 cells. The arrangement: species or system HL-60. The method in brief: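 Both were measured by seeding at 2×10^5 cells/ml with varying inhibitor concentrations, reading absorbance at 540 and 595 nm, and comparing to inhibitor-free controls.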
Data set [3] concerns Trypanosoma brucei brucei. The data set is described as follows: Antitrypanosomal activity against bloodstream form of Trypanosoma brucei brucei MITat1.1 after 24 hrs by Alamar Blue assay.
In data set [4] the test system is Trypanosoma brucei brucei. Kind of data set: Antitrypanosomal activity against bloodstream form of Trypanosoma brucei brucei. It is filed as functional, organism-based. The method in brief: as §1
For data set [5], the system named is Trypanosoma brucei brucei. Kind of data set: Antitrypanosomal activity against bloodstream form of Trypanosoma brucei brucei MITat1.1 assessed as bigeye phenotype at 55.6 uM after 24 hrs by epifluorescence microscopy relative to untreated control. The format is functional, organism-based. The essentials: (§2)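 Trypanosomes exposed to the stated concentration at 37°C for 24 h, then fixed 10 min at 37°C in 3% (w/v) paraformaldehyde (final). Washed in PBS with 15 mM sodium azide, then in water, and settled on poly-L-lysine coated coverslips. Kinetoplast/nucleus counts and morphology scored by epifluorescence microscopy against an untreated control.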

Data set [6] deals with Trypanosoma brucei brucei. The data set is described as follows: Antitrypanosomal activity against bloodstream form of Trypanosoma brucei brucei MITat1.1 assessed as increase in multinucleate cells at 55.6 uM after 24 hrs by epifluorescence microscopy relative to untreated control. The format is functional, organism-based. The method in brief: as §2
Another data set concerns HL-60. Kind of data set: Cytotoxicity against human HL60 cells after 48 hrs by Alamar Blue assay. It is filed as cell-based. To be noted: hl-60, 48 h. The essentials:
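HL-60 cells grown in RPMI-1640 with 10% heat-inactivated FBS, penicillin/streptomycin and 2 mM L-glutamine, 37°C, 5% CO2. Seeded at 2×10^5 cells/ml with varying inhibitor concentrations or DMSO alone. Alamar Blue added after 30-32 h, total incubation 48 h. Absorbance read at 540 and 595 nm. EC50 derived from percent signal inhibition versus inhibitor-free controls.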

Data set [7] deals with Trypanosoma brucei brucei. The data set is described as follows: Antitrypanosomal activity against bloodstream form of Trypanosoma brucei brucei MITat1.1 assessed as bigeye phenotype at 0.78 uM after 24 hrs by epifluorescence microscopy relative to untreated control. It is filed as functional, organism-based. The essentials:
as §2

Data set [8] concerns Trypanosoma brucei brucei. The data set is described as follows: Antitrypanosomal activity against bloodstream form of Trypanosoma brucei brucei MITat1.1 assessed as increase in multinucleate cells at 0.78 uM after 24 hrs by epifluorescence microscopy relative to untreated control. It is filed as functional, organism-based. The essentials: as §2

The structures appear in SMILES notation. Calls of active or inactive are those of the source. The rule behind the calls is not given here.

A word on the EC50: it is the concentration needed to bring the measured effect to its halfway point. For `CC(C)(C)OC(=O)NCCCC[C@@H](/C=C/S(=O)(=O)c1ccccc1)NC(=O)[C@H](Cc1ccccc1)NC(=O)OCc1ccccc1`, the Activity result in [1] was “Dose-dependent effect”. The Selectivity ratio in data set [2] was >83. For the same molecule, the half-maximal effective concentration (EC50) in [3] amounted to 660 nM.

What is called IC50 is the midpoint of a concentration-inhibition curve. A higher IC50 goes with weaker potency. Take `CN1CCN(C(=O)N[C@@H](Cc2ccccc2)C(=O)N[C@H](/C=C/S(=O)(=O)c2ccccc2)CCc2ccccc2)CC1` [K-777]: the Activity result in data set [1] was “Dose-dependent effect”. In data set [2], the Selectivity ratio is > 9.9. For the same molecule, a half-maximal effect in [3] (EC50) was put at 5560 nM. The molecule further displayed an IC50 in data set [4] of 100 nM. Also, the outcome in [5] and in data set [6] was Active.

As for `Cl.NCCCC[C@@H](/C=C/S(=O)(=O)c1ccccc1)NC(=O)[C@H](Cc1ccccc1)NC(=O)OCc1ccccc1`, in data set [1], the Activity result is “Dose-dependent effect” and a half-maximal response (EC50) required 22400 nM. Besides, in data set [2], the Selectivity ratio is listed as >2.4.

On to `CC(C)(C)OC(=O)NCCCC[C@@H](/C=C/C(=O)c1ccccc1)NC(=O)[C@H](Cc1ccccc1)NC(=O)OCc1ccccc1`, for which, in the data set on HL-60, the Activity result is given as “Toxic”. In addition, in data set [1], the Activity entry is “Dose-dependent effect” and a half-maximal effect (EC50) was put at 820 nM. Further, the Selectivity ratio in data set [2] was >67.1.

Turning to `O=C(N[C@@H](Cc1ccccc1)C(=O)N[C@H](/C=C/S(=O)(=O)c1ccccc1)CCCCNS(=O)(=O)c1cccc2ccccc12)OCc1ccccc1`, the Activity entry in [1] was “Dose-dependent effect”. Moreover, the half-maximal effective concentration (EC50) in data set [1] was determined as 70 nM. In addition, the outcome in [7] and in data set [8] was Active. Besides, the Selectivity ratio in data set [2] is given as >785.7.

For the molecule `CC(C)(C)OC(=O)NCCCC[C@@H](/C=C/S(=O)(=O)c1cccc2ccccc12)NC(=O)[C@H](Cc1ccccc1)NC(=O)OCc1ccccc1`, the Activity result in data set [1] was “Dose-dependent effect”. In [2], the Selectivity ratio is >80.1. For the same molecule, a half-maximal effect in data set [3] (EC50) was put at 680 nM.

With `CC(C)(C)OC(=O)NCCCC[C@@H](/C=C/S(=O)(=O)c1ccccc1)NC(=O)[C@@H]1CCCN1C(=O)OCc1ccccc1`, the Activity result in data set [1] was “Dose-dependent effect”. Moreover, the Selectivity ratio in [2] is on record as >5.7. This molecule displayed an EC50 in [3] of 9960 nM.

On to `COc1cc(Br)c(S(=O)(=O)NCCCC[C@@H](/C=C/S(=O)(=O)c2ccccc2)NC(=O)[C@H](Cc2ccccc2)NC(=O)OCc2ccccc2)cc1OC`, for which, in data set [1], the Activity result is “Dose-dependent effect” and the EC50 amounted to 310 nM. The Selectivity ratio in [2] is recorded as >177.4.

Take `CC(C)(C)OC(=O)NCCCC[C@@H](/C=C/S(=O)(=O)c1ccc2ccccc2c1)NC(=O)[C@H](Cc1ccccc1)NC(=O)OCc1ccccc1`: in [1], the Activity entry was “Dose-dependent effect” and the midpoint of the response, the EC50, lay at 1030 nM. For the same molecule, the Selectivity ratio in data set [2] is >53.4.

Turning to `CC(C)C[C@H](NC(=O)OCc1ccccc1)C(=O)N[C@H](/C=C/S(=O)(=O)c1ccccc1)CCCCNC(=O)OC(C)(C)C`, in data set [1], the Activity entry is “Dose-dependent effect” and the EC50 came to 1180 nM. Moreover, the Selectivity ratio in data set [2] is >46.6.

On to `CC(C)(C)OC(=O)NCCCC[C@@H](CCS(=O)(=O)c1ccccc1)NC(=O)[C@H](Cc1ccccc1)NC(=O)OCc1ccccc1`, for which the Activity entry in data set [1] was “Dose-dependent effect”. Moreover, in data set [2], the Selectivity ratio is >2.1. The EC50 in data set [3] was found to be 26400 nM.

As to `Cc1ccc(S(=O)(=O)NCCCC[C@@H](/C=C/S(=O)(=O)c2ccccc2)NC(=O)[C@H](Cc2ccccc2)NC(=O)OCc2ccccc2)cc1`, in [1], the Activity entry is “Dose-dependent effect” and the half-maximal effective concentration (EC50) is 250 nM. Also, the Selectivity ratio in data set [2] is reported as >220.

Source of the values: ChEMBL document CHEMBL2417518, “Vinyl sulfone-based peptidomimetics as anti-trypanosomal agents: design, synthesis, biological and computational evaluation” (J Med Chem, 2013).
